{"source": "ChEMBL document CHEMBL3351316", "about": "“Scaffold hopping approach on the route to selective tankyrase inhibitors” (Eur J Med Chem, 2014)", "key": {"[1]": {"target": "T1, Protein mono-ADP-ribosyltransferase PARP8 (Homo sapiens) (UniProt Q8N3A8)", "T1 sequence (whole entry)": "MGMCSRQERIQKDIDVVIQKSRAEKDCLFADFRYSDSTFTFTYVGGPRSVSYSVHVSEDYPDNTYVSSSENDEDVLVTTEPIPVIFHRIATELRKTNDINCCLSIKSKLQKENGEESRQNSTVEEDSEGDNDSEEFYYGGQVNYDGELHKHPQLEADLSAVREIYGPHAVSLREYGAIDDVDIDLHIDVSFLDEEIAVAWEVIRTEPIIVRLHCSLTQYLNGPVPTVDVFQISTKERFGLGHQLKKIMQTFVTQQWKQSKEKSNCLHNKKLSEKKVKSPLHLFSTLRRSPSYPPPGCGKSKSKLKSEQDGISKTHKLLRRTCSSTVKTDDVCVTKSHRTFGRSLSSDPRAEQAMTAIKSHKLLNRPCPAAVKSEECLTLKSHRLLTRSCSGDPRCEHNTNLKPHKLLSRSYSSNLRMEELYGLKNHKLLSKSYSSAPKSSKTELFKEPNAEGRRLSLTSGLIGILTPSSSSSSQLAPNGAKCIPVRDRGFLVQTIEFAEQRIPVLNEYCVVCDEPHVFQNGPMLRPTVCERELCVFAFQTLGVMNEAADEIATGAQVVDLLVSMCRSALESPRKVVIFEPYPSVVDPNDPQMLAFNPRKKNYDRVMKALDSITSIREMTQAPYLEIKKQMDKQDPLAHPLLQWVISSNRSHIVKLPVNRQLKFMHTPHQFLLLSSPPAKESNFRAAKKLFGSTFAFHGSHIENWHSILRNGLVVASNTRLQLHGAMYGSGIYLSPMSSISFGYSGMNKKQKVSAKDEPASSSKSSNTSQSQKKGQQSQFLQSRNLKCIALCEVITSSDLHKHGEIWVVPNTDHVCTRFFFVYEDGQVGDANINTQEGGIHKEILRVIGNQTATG", "experiment": "Inhibition of human recombinant PARP8 at 10 uM incubated for 1 hr using NAD+, biotinylated NAD+ and activated DNA by luminescence based assay", "in_short": "(§1)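 Recombinant PARP enzyme reactions were run in duplicate for 1 h at rt on histone-coated plates in Tris·HCl pH 8.0 buffer with NAD+, biotinylated NAD+ and activated DNA. Detection used streptavidin-HRP for 30 min at rt, then a chemiluminescent developer. % inhibition = 100 − % activity, scaled between the no-compound (100%) and no-enzyme (0%) signals.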"}, "[2]": {"target": "T2, Protein mono-ADP-ribosyltransferase TIPARP (Homo sapiens) (UniProt Q7Z3E1)", "T2 sequence (whole entry)": "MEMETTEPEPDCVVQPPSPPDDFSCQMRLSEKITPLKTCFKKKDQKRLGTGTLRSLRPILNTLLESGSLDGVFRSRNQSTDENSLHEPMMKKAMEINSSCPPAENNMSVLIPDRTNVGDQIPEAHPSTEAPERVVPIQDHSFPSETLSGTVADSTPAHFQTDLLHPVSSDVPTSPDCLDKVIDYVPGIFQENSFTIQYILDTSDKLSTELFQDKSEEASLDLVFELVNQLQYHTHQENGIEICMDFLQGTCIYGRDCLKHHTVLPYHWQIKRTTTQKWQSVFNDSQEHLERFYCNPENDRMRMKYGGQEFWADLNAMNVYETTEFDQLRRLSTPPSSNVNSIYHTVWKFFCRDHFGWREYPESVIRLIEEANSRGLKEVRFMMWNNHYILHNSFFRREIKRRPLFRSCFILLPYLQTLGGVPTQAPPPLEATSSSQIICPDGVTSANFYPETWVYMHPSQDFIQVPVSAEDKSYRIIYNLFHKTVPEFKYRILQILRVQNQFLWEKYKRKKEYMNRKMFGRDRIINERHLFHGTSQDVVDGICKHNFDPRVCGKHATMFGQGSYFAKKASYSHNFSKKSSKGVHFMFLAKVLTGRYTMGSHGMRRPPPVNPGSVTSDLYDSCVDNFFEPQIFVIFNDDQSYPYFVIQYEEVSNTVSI", "experiment": "Inhibition of human recombinant PARP7 at 10 uM incubated for 1 hr using NAD+, biotinylated NAD+ and activated DNA by luminescence based assay", "in_short": "as §1"}, "[3]": {"target": "T3, Protein mono-ADP-ribosyltransferase PARP11 (Homo sapiens) (UniProt Q9NR21)", "T3 sequence (whole entry)": "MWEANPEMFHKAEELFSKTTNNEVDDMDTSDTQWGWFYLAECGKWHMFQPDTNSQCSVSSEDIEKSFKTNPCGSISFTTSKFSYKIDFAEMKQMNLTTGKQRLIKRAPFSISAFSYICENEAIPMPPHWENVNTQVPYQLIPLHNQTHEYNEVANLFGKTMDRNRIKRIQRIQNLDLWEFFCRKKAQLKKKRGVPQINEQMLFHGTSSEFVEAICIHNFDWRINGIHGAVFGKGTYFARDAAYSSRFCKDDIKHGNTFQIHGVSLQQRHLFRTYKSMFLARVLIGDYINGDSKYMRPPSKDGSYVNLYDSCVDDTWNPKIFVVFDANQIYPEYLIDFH", "experiment": "Inhibition of human recombinant PARP11 at 10 uM incubated for 1 hr using NAD+, biotinylated NAD+ and activated DNA by luminescence based assay", "in_short": "as §1"}, "RKO": {"tested_on": "RKO", "experiment": "Growth inhibition of Wnt-negative human RKO cells at >10 uM", "assay_type": "functional, cell-based"}, "[4]": {"target": "T4, Protein mono-ADP-ribosyltransferase PARP12 (Homo sapiens) (UniProt Q9H0J9)", "T4 sequence (whole entry)": "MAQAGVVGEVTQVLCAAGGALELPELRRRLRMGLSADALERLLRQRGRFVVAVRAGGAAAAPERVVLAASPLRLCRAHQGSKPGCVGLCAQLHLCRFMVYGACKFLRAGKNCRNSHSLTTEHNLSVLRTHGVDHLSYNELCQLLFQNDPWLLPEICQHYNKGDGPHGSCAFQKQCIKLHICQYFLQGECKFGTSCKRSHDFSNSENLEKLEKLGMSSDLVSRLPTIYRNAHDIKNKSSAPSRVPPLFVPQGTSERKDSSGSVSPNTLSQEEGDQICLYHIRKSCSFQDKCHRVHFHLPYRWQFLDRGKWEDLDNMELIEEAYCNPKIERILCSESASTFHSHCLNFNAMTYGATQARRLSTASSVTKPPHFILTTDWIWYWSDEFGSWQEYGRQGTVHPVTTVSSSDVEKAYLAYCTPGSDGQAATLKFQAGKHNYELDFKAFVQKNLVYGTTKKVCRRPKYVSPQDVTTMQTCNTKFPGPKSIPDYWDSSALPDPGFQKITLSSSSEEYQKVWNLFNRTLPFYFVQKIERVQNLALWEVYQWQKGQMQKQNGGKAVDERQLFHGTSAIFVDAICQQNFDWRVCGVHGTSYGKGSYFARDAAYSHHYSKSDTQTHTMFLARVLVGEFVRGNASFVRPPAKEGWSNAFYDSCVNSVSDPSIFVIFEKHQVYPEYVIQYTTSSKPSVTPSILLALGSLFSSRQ", "experiment": "Inhibition of human recombinant PARP12 at 10 uM incubated for 1 hr using NAD+, biotinylated NAD+ and activated DNA by luminescence based assay", "in_short": "as §1"}, "[5]": {"target": "Poly [ADP-ribose] polymerase 2 (Homo sapiens) (UniProt Q9UGN5)", "sequence (Q9UGN5 whole entry)": "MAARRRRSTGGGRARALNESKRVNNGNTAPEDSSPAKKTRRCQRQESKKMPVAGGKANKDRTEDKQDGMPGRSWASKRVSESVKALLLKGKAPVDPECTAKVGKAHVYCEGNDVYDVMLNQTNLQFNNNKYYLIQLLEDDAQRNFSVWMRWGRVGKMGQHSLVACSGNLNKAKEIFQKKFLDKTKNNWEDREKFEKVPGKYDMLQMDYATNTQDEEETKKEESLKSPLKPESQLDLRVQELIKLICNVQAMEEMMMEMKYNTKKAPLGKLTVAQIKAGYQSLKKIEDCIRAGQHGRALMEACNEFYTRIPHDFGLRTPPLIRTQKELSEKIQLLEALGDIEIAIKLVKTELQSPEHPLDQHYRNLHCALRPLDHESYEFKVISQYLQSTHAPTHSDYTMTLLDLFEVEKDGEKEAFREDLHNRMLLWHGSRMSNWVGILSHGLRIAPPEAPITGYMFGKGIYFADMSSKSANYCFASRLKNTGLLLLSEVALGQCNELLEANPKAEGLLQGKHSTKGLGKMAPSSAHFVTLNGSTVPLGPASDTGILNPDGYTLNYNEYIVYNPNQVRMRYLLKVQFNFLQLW", "experiment": "Inhibition of human recombinant PARP2 incubated for 1 hr using histone substrate at 1 uM by luminescence based assay", "in_short": "as §1"}}, "note": "The source made the active and inactive calls. The rule behind the calls is not given here.", "data": [{"smiles": "CC(C)(C)c1ccc(-c2nc3c(sc4ccccc43)c(=O)[nH]2)cc1", "values": [{"measurement": "inhibition", "setting": "[1]", "result": 3, "unit": "%"}, {"measurement": "inhibition", "setting": "[2]", "result": 7, "unit": "%"}, {"measurement": "inhibition", "setting": "[3]", "result": 10, "unit": "%"}, {"measurement": "growth inhibition (GI)", "setting": "RKO", "result": "Active"}, {"measurement": "inhibition", "setting": "[4]", "result": 14, "unit": "%"}, {"measurement": "inhibition", "setting": "[5]", "result": 4, "unit": "%"}]}]}
